Data on 5 compounds can be found in ChEMBL document CHEMBL1126988, “Quinolone antibacterials containing the new 7-[3-(1-aminoethyl)-1- pyrrolidinyl] side chain: the effects of the 1-aminoethyl moiety and its stereochemical configurations on potency and in vivo efficacy” (J Med Chem, 1993).

SMILES strings stand for the structures. pIC50: −log10 of the molar value. Converted amounts (≈) assume the structure as drawn. Where only a bound is given, the exact number is not on record here.

The test system of experiment [1] is Escherichia coli. Nature of the experiment: Antibacterial activity in vitro against Escherichia coli Vogel. It is filed as functional. To be noted: Escherichia coli; read-out: MIC. In outline:
(§1)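 Standard microtitration broth assay against a panel of 10 Gram-positive and Gram-negative organisms. MIC read in µg/mL and averaged over multiple experiments.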

Experiment [2] deals with Escherichia coli. Nature of the experiment: Antibacterial activity against Escherichia coli Vogel after oral administration in mouse. Type of experiment: functional. To be noted: for ED50: Escherichia coli, po, read-out: PD50.
In a further experiment the test system is Enterobacter cloacae. Nature of the experiment: Minimum inhibitory concentration in vitro against Enterobacter cloacae MA 2646. It is filed as functional. Particulars: Enterobacter cloacae; read-out: MIC.
The next experiment relates to Providencia rettgeri. Nature of the experiment: Minimum inhibitory concentration was evaluated in vitro against Providencia rettgeri M1771. Type of experiment: functional. Particulars: Providencia rettgeri; read-out: MIC. In outline: as §1
Experiment [3] concerns Streptococcus pyogenes. Nature of the experiment: Compounds were evaluated in vivo for antibacterial activity for mouse protection against Streptococcus pyogenes C 203 after subcutaneous administration. It is filed as functional. To be noted: C 203, sc, read-out: PD50.
The test system of experiment [4] is Staphylococcus aureus. Nature of the experiment: Minimum inhibitory concentration was evaluated in vitro against Staphylococcus aureus H 228. Type of experiment: functional. In outline:
as §1

For experiment [5], the system named is Streptococcus pyogenes. Nature of the experiment: Compounds were evaluated in vivo for antibacterial activity for mouse protection against Streptococcus pyogenes C 203 after oral administration. Type of experiment: functional. To be noted: for ED50: C 203, po, read-out: PD50.
Experiment [6] concerns Escherichia coli. Nature of the experiment: Antibacterial activity against Escherichia coli Vogel after subcutaneous administration in mouse. It is filed as functional. Particulars: for ED50: Escherichia coli, sc, read-out: PD50.
A further experiment has as its system Enterococcus faecalis. Nature of the experiment: Minimum inhibitory concentration was evaluated in vitro against Enterococcus faecalis MGH-2. Type of experiment: functional. Put shortly:
as §1

A further experiment deals with Klebsiella pneumoniae. Nature of the experiment: Minimum inhibitory concentration was evaluated in vitro against Klebsiella pneumoniae MGH2. It is filed as functional. To be noted: Klebsiella pneumoniae; read-out: MIC. In outline: as §1
Experiment [7] is filed under the species Mus musculus. Nature of the experiment: Compounds were evaluated for phototoxicity no-effect dose in mouse. It is filed as functional. In outline:
(§2)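 Depilated female CD-1 mice, five per dose plus controls. Animals are dosed orally and then exposed daily to UV-A (320–400 nm) for 3 h, for up to 4 days or until a definite positive response. Redness or erythema relative to controls, read 24 h after irradiation, counts as positive. Reported as the highest dose with no effect (mg/kg).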

In another experiment the test system is Pseudomonas aeruginosa. Nature of the experiment: Minimum inhibitory concentration was evaluated in vitro against Pseudomonas aeruginosa UI-18. Type of experiment: functional. Particulars: Pseudomonas aeruginosa; read-out: MIC. Put shortly: as §1
Experiment [8] relates to Staphylococcus aureus. Nature of the experiment: Minimum inhibitory concentration was evaluated in vitro against Staphylococcus aureus UC 76. It is filed as functional. Put shortly:
as §1

A further experiment has as its system Streptococcus pneumoniae. Nature of the experiment: Minimum inhibitory concentration was evaluated in vitro against Streptococcus pneumoniae SV-1. Type of experiment: functional. In outline: as §1
The subject of experiment [9] is Streptococcus pyogenes. Nature of the experiment: Minimum inhibitory concentration was evaluated in vitro against Streptococcus pyogenes C 203. Type of experiment: functional. Put shortly: as §1
A short description of experiment [10]: Compound was evaluated for clonogenic cytotoxicity against hamster V-79 cells; 50% Inhibition. It is filed as functional, cell-based. To be noted: Cricetulus griseus, V79. Put shortly: (§3)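 Chinese hamster V-79 cells grown overnight, then drug-treated for 3 h at 37 °C. Medium is replaced with fresh medium and cells are incubated 5 days to allow colony formation. IC50 (µg/mL) is the concentration inhibiting colony formation by 50% relative to control.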

The species entered for experiment [11] is Mus musculus. Nature of the experiment: Compound was evaluated for phototoxicity no-effect dose in mouse. Type of experiment: functional. In outline: as §2
For experiment [12], the system named is Streptococcus pyogenes. Nature of the experiment: Antibacterial activity measured as mouse protection against Streptococcus pyogenes C 203 after subcutaneous administration. To be noted: Streptococcus pyogenes, C 203, sc; read-out: PD50. It is filed as functional.
Experiment [13] in a line: Clonogenic cytotoxicity against hamster V-79 cells. Type of experiment: functional, Cricetulus griseus, V79. In outline: as §3
A further experiment addresses DNA gyrase (Escherichia coli, UniProt P0AES4+P0AES6). Nature of the experiment: Inhibition against DNA gyrase. Type of experiment: protein-complex assay.
Experiment [14] concerns Streptococcus pyogenes. Nature of the experiment: Antibacterial activity expressed as Minimum inhibitory concentration was evaluated in vitro against Streptococcus pyogenes C 203. It is filed as functional. Put shortly:
as §1

The target in experiment [15] is DNA gyrase (Escherichia coli) (UniProt P0AES6+P0AES4). Nature of the experiment: Initial inhibition as minimal concentration to induce cleavage of DNA gyrase complex. It is filed as protein-complex assay. Put shortly: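 DNA gyrase isolated and purified from E. coli H560. Uses the initial cleavage method with relaxed Col E1 plasmid DNA as substrate. Read-out is the lowest drug concentration (µg/mL) giving detectable cleavage, seen by agarose gel electrophoresis with ethidium bromide staining. Averaged over multiple experiments, accurate to ±50%.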

The mark [16] stands for this setting: Staphylococcus aureus, read-out: MIC.
The mark [17] stands for this setting: Enterococcus faecalis, read-out: MIC.
Where [18] appears, read: Streptococcus pneumoniae, read-out: MIC.

As to `CCNCC1CCN(c2c(F)cc3c(=O)c(C(=O)O)cn(C4CC4)c3c2F)C1` (stereo not given) [PD-117558], the MIC was 0.05 µg/mL (≈ 0.128 µM) in the experiment with Escherichia coli [1], 0.1 µg/mL (≈ 0.255 µM) in the experiment with Enterobacter cloacae, 0.2 µg/mL (≈ 0.511 µM) in the experiment on Providencia rettgeri and 0.025 µg/mL (≈ 0.0639 µM) in the experiment with Staphylococcus aureus [4] (setting [16]). Further, the ED50 came to 4 mg/kg with Escherichia coli [2], 0.8 mg/kg in the experiment on Streptococcus pyogenes [3] and 1 mg/kg in the experiment on Streptococcus pyogenes [5].
`CN[C@H](C)[C@@H]1CCN(c2nc3c(cc2F)c(=O)c(C(=O)O)cn3C2CC2)C1`: the minimum inhibitory concentration (MIC) in the experiment with Escherichia coli [1] is 0.1 µg/mL (≈ 0.267 µM); with Enterobacter cloacae it was 0.1 µg/mL (≈ 0.267 µM); in the experiment with Enterococcus faecalis (setting [17]), 0.1 µg/mL (≈ 0.267 µM); in the experiment on Klebsiella pneumoniae it was 0.2 µg/mL (≈ 0.534 µM); in the experiment with Providencia rettgeri it was 0.4 µg/mL (≈ 1.07 µM); with Pseudomonas aeruginosa, 1.6 µg/mL (≈ 4.27 µM). In addition, the MIC was found to be 0.1 µg/mL (≈ 0.267 µM) in the experiment on Staphylococcus aureus [4] (setting [16]); 0.05 µg/mL (≈ 0.134 µM) with Staphylococcus aureus [8] (setting [16]); 0.025 µg/mL (≈ 0.0668 µM) in the experiment with Streptococcus pneumoniae (setting [18]); 0.05 µg/mL (≈ 0.134 µM) in the experiment on Streptococcus pyogenes [9] (Streptococcus pyogenes, read-out: MIC). Besides, the ED50 stood at 5 mg/kg in the experiment with Escherichia coli [2] and 1 mg/kg with Escherichia coli [6]. The same compound displayed a Dose in the experiment listed under Mus musculus [7] of 30 mg/kg. Besides, in [10], the IC50 turned out to be 88 µg/mL (≈ 235 µM).
`C[C@@H](N)[C@H]1CCN(c2nc3c(cc2F)c(=O)c(C(=O)O)cn3C2CC2)C1` (racemic): the minimal inhibitory concentration (MIC) in the experiment with Escherichia coli [1] was determined as 0.05 µg/mL (≈ 0.139 µM); with Enterobacter cloacae, 0.05 µg/mL (≈ 0.139 µM); with Enterococcus faecalis, 0.1 µg/mL (≈ 0.277 µM); with Klebsiella pneumoniae it was 0.1 µg/mL (≈ 0.277 µM); in the experiment on Providencia rettgeri, 0.2 µg/mL (≈ 0.555 µM); in the experiment on Pseudomonas aeruginosa, 0.8 µg/mL (≈ 2.22 µM). Moreover, the MIC in the experiment with Staphylococcus aureus [4] amounted to 0.2 µg/mL (≈ 0.555 µM); in the experiment on Staphylococcus aureus [8] it was 0.025 µg/mL (≈ 0.0694 µM); in the experiment with Streptococcus pneumoniae it was 0.05 µg/mL (≈ 0.139 µM); against Streptococcus pyogenes [9] it was 0.05 µg/mL (≈ 0.139 µM). Besides, the PD50 with Escherichia coli [6] came out at 1 mg/kg; in the experiment on Streptococcus pyogenes [5], 15 mg/kg. In addition, in the experiment filed under Mus musculus [11], the Dose was more than 100 mg/kg. The ED50 in the experiment on Streptococcus pyogenes [12] came to 5 mg/kg. This compound also had a Cytotoxicity in [13] of 84 µg/mL. The compound also gave a negative logarithm of the IC50 (pIC50) against DNA gyrase of 5.16.
For `C[C@@H](N)[C@H]1CCN(c2nc3c(cc2F)c(=O)c(C(=O)O)cn3-c2ccc(F)cc2F)C1` (racemic), the MIC was determined as 0.1 µg/mL (≈ 0.231 µM) with Escherichia coli [1]; 0.2 µg/mL (≈ 0.463 µM) in the experiment with Enterobacter cloacae; 0.025 µg/mL (≈ 0.0578 µM) in the experiment with Enterococcus faecalis (setting [17]); 0.2 µg/mL (≈ 0.463 µM) with Klebsiella pneumoniae; 0.4 µg/mL (≈ 0.925 µM) in the experiment with Providencia rettgeri; 0.8 µg/mL (≈ 1.85 µM) in the experiment with Pseudomonas aeruginosa. Further, the minimum inhibitory concentration (MIC) was found to be 0.05 µg/mL (≈ 0.116 µM) with Staphylococcus aureus [4] (setting [16]), 0.006 µg/mL (≈ 0.0139 µM) in the experiment with Staphylococcus aureus [8] (setting [16]), 0.006 µg/mL (≈ 0.0139 µM) in the experiment on Streptococcus pneumoniae (setting [18]) and 0.006 µg/mL (≈ 0.0139 µM) against Streptococcus pyogenes [14]. This compound also showed a PD50 in the experiment on Escherichia coli [2] of 3 mg/kg. Moreover, the ED50 in the experiment on Escherichia coli [6], in the experiment on Streptococcus pyogenes [12] and in the experiment with Streptococcus pyogenes [5] (Streptococcus pyogenes) was 1 mg/kg throughout. The compound further yielded a Dose in the experiment listed under Mus musculus [7] of more than 100 mg/kg. This compound came in with a Cytotoxicity in experiment [13] of 280 µg/mL. The compound further gave a pIC50 against DNA gyrase of 5.94.
`CN[C@H](C)[C@H]1CCN(c2c(F)cc3c(=O)c(C(=O)O)cn(C4CC4)c3c2OC)C1` (racemic) yielded an Initial inhibition in experiment [15] of less than 0.5 µg/mL. Also, the minimum inhibitory concentration (MIC) worked out at 0.05 µg/mL (≈ 0.124 µM) in the experiment with Escherichia coli [1]; 0.05 µg/mL (≈ 0.124 µM) with Enterobacter cloacae; 0.025 µg/mL (≈ 0.062 µM) in the experiment with Enterococcus faecalis (setting [17]); 0.1 µg/mL (≈ 0.248 µM) with Klebsiella pneumoniae; 0.2 µg/mL (≈ 0.496 µM) in the experiment on Providencia rettgeri; 0.8 µg/mL (≈ 1.98 µM) in the experiment with Pseudomonas aeruginosa. In addition, the minimal inhibitory concentration (MIC) with Staphylococcus aureus [4] (setting [16]) is 0.013 µg/mL (≈ 0.0322 µM); in the experiment with Staphylococcus aureus [8] (setting [16]), 0.003 µg/mL (≈ 0.00744 µM); with Streptococcus pneumoniae (setting [18]) it was 0.003 µg/mL (≈ 0.00744 µM); against Streptococcus pyogenes [14], 0.003 µg/mL (≈ 0.00744 µM). The values for the ED50 with Escherichia coli [2], with Escherichia coli [6] and in the experiment with Streptococcus pyogenes [12] were 5 mg/kg, 1 mg/kg and 0.1 mg/kg, respectively. Further, the Dose in the experiment listed under Mus musculus [7] is more than 100 mg/kg. For the same compound, the Cytotoxicity in [13] was determined as 33 µg/mL.

The MIC is the smallest concentration in the dilution series that meets the test's criterion for growth inhibition. What is called IC50 is the concentration that inhibits the measured activity by half. A low value points to inhibition by little substance. As usually defined, the pIC50 is −log10 of the IC50, conventionally taken in molar units.
